Screening data from PubChem BioAssay.
Most compounds without a hit are left out; they make up all but 0.72% or so of the library.
bIAP act = increases bovine intestinal alkaline phosphatase activity; purified bovine IAP, CDP-star luminescence, 30 min; active compounds read high; fold of DMSO-control signal, blank-subtracted; activation factor at 20 µM; actives 0.17% (n = 200,000);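 active means activation factor of 2 or more at 20 µM, a signal rise over negative controls twice the positive control's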
mIAP block = blocks mouse intestinal alkaline phosphatase; purified mouse IAP, CDP-Star luminescence, 30 min; inhibition, % at 10 µM; actives 0.2% (n = 330,000);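 active means inhibition of at least 40% at 10 µM in the primary screen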;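 further: plate controls were DMSO with enzyme for no effect and no enzyme wells for full effect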
hIAP act = human IAP activation; P09923; purified human IAP, CDP-Star luminescence, 30 min; active compounds read high; 1 = vehicle-only enzyme, 0 = enzyme-free background; activation factor at 10 µM; actives 0.16% (n = 330,000); AID 2524;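 active means activation factor of the enzyme at least 2-fold when tested at 20 µM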
Target sequence (P09923 whole entry, looked up): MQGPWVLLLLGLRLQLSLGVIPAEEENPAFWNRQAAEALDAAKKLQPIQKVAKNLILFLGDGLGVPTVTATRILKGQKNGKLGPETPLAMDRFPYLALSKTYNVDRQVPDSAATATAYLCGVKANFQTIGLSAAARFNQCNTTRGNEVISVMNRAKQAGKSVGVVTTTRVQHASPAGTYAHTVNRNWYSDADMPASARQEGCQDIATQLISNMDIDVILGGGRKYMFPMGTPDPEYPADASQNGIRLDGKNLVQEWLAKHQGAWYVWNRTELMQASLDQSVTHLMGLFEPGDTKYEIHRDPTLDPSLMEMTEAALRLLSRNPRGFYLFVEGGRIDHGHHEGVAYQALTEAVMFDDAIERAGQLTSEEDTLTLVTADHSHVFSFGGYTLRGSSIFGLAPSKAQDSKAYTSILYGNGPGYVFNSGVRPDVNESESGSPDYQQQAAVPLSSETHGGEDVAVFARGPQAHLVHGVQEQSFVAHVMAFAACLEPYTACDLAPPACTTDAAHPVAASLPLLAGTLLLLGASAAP
mIAP act = increases mouse intestinal alkaline phosphatase activity; actives 0.24% (n = 330,000); activation factor at 10 µM; muIAP, CDP-Star luminescence, 30 min; active compounds read high; 1 = vehicle-only enzyme signal, 0 = enzyme-free wells;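 active means activation factor of at least 2 at 20 µM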
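System: mouse IAP enzyme. Reagent: CDP-Star chemiluminescent phosphatase substrate. Benchmarks: DMSO wells, no-enzyme wells. Times: 30 min enzyme-substrate-compound incubation at room temperature. Detection: luminescence from enzymatic CDP-Star hydrolysis. Doses: test compounds delivered from DMSO solution.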
hIAP block = blocks human intestinal alkaline phosphatase; purified IAP, CDP-Star luminescence, 30 min; inhibition, % at 10 µM; actives 0.12% (n = 330,000); AID 2544;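 active means inhibition reaching a set limit with compound at 10 µM in the primary screen, cut at about 35% in these data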;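 further: plate controls were DMSO wells with enzyme for no effect and no-enzyme buffer wells for full effect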
bIAP inhibitor = intestinal alkaline phosphatase (bovine) inhibition; purified bovine IAP, CDP-star luminescence, 30 min; 190,000 tested, under 10 active; AID 1019; inhibition, % at 20 µM;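 active means over 50% inhibition of intestinal alkaline phosphatase at 20 µM in the single-dose screen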
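Assay system: bovine IAP enzyme; medium: DEA buffer 100 mM, pH 9.8, with MgCl2 1.0 mM, ZnCl2 0.02 mM; doses: 20 µM single dose; incubation: enzyme reaction for 30 min at room temperature; detection: CDP-star luminescence signal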
hIAP act confirm = human IAP activation confirmation. activation (%Activity, negative = activation), % at 8.3 µM. actives 10% (n = 880). AID 434926. shares compounds with hIAP act. purified IAP, CDP-Star luminescence, 30 min; active compounds read low;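 active means at least twofold enzyme activation in any of six single-dose repeats, which the averaged readout prints as negative percent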
* hit, by the source's call; . = no result given.

SMILES	bIAP act	mIAP block	hIAP act	mIAP act	hIAP block	bIAP inhibitor	hIAP act confirm
Cc1cc(NC(=O)c2ccc(Cl)cc2Cl)no1	.	7	0.98	0.93	2	.	.
Cc1cccc(-n2cnc(C(=O)NNC(=S)Nc3ccc(Cl)cc3)c2)n1	1.2	15	2*	0.85	-102	-18	1
COc1ccc(N=Cc2sc3ccccc3c2Cl)cc1	1	1	0.62	0.99	38*	4	-34
O=C(O)COc1ccc2c3c(c(=O)oc2c1)CCCC3	1	-2	1	1	0	-4	.
O=C(Cc1ccccc1)NNC(=S)Nc1ccccc1	1.3	7	2.2*	0.93	-118	-33	9
CC1Cn2c(nnc2-c2ccc(F)cc2)S1 (stereo not given)	1	-10	1	1.1	0	4	.
CCOc1ccc(NC(=O)Cn2c(=O)n(CCCC(=O)NC3CCN(Cc4ccccc4)CC3)c(=O)c3ccccc32)cc1	.	0	1	1	-1	.	.
CC1(C)CCN2CCC(C)(C)c3c(O)ccc1c32	.	3	0.77	0.97	24	.	.
COc1ccc(C2=NOC(C(=O)Nc3ccc4c(c3)OCCO4)C2)cc1OC (stereo not given)	.	3	1	0.97	-4	.	.
COc1ccc(CN(CC2CCC(C(=O)O)CC2)C(=S)Nc2ccccc2OC)cc1 (stereo not given)	1.1	5	1	0.95	-3	-7	.
O=C(NC(=S)NNC(=O)c1ccccc1O)c1ccccc1	.	28	2.1*	0.71	-114	.	2
COc1cccc(N2CCN(c3ccc4nnc(CCC(=O)Nc5cccc(C(C)=O)c5)n4n3)CC2)c1	.	3	1.5	0.97	-45	.	.
Cc1ccc(NC(=O)CCC(=O)NNC(=S)Nc2ccc(F)cc2F)cc1C	.	0	2.2*	1	-123	.	7
COc1cccc(C2c3c(-c4ccccc4O)n[nH]c3C(=O)N2Cc2ccco2)c1 (stereo not given)	.	2	2.1*	0.97	-110	.	4
C=CCSc1nc(C)cc(C(=O)OCC)c1C#N	.	0	0.96	0.99	4	.	.
O=C(NC(=S)NNC(=O)c1ccco1)c1ccccc1	.	27	2*	0.73	-103	.	21
Cc1nn(CC(=O)O)c(C)c1NC(=O)c1cccs1	.	-2	0.58	1	42*	.	14
Cc1nsc2nc3c(F)c(F)c(F)c(F)c3cc12	.	-4	0.88	1	12	.	.
Cc1ccc(SCc2nc3ccccc3n2CC(=O)Nc2c(C)cccc2C)cc1	1.4	-75	0.87	1.8	13	-38	.
CCCSc1n[nH]c(NC(C)=O)n1	1	7	1	0.93	-3	0	.
Cc1cc(NS(=O)(=O)c2ccc(NC(=O)C(C(C)C)N3C(=O)c4ccccc4C3=O)cc2)nc(C)n1 (stereo not given)	1	-1	0.61	1	39*	-3	-41
Cc1ccc(S(=O)(=O)N2CCCC2C(=O)NCc2ccncc2)cc1 (stereo not given)	.	2	1.3	0.98	-33	.	.
COc1cccc(/C=N/Nc2ccc([N+](=O)[O-])cc2)c1O	.	14	0.63	0.86	37*	.	-19
COc1ccc(N2CCN(C(=O)CSc3nnc4c5cc(C)ccc5n(C)c4n3)CC2)cc1	0.9	7	2.6*	0.93	-160	7	-69
Cc1ccccc1NC(=O)CSc1nnnn1C	1	-8	1.1	1.1	-6	2	.
SMILES	bIAP act	mIAP block	hIAP act	mIAP act	hIAP block	bIAP inhibitor	hIAP act confirm
COc1cc(/C=C2/C(=O)NN(c3cccc(Cl)c3)C2=O)cc(OC)c1O	.	23	0.5	0.77	50*	.	9
Cc1cc([N+](=O)[O-])nn1CC(=O)NNC(=S)Nc1ccc(F)cc1	1.2	1	2.1*	0.99	-111	-24	6
O=C(c1ccc2c(c1)OCO2)[C@@H]1[C@@H]2C(=O)N(C3CCCCC3)C(=O)[C@@H]2C2c3ccccc3C=CN21 (stereo not given in full)	1	.	.	.	.	2	.
CC(NC(=O)c1ccc2nc[nH]c2c1)c1ccccc1 (stereo not given)	1.1	4	2.4*	0.96	-139	-11	-4
O=C(NC(=S)NNC(=O)c1ccccc1O)c1cccnc1	1.1	17	2.1*	0.83	-106	-8	-1
O=C(Nc1cccc(-c2nc3ccccc3o2)c1)c1ccc(N2C(=O)C3C4C=CC(C4)C3C2=O)cc1 (stereo not given)	1	1	1.1	0.99	-6	0	.
CC(C)(C)NC(=O)C(=O)NNC(=O)COc1ccccc1	1.1	8	2.1*	0.92	-107	-6	39
c1ccc(-c2nnc(-c3ccccc3)o2)cc1	1	-1	0.87	1	13	2	.
CCOc1ccccc1Nc1nnc(SCC(=O)NC2CCS(=O)(=O)C2)s1 (stereo not given)	.	-6	1	1.1	0	.	.
O=c1cc(-c2ccc(O)c(O)c2)oc2cc(O)cc(O)c12	.	34	0.42	0.66	58*	.	-2
COc1ccc(NC(=O)/C(C#N)=C\c2ccc(N3CCOCC3)o2)cc1	0.6	20	0.61	0.8	39*	40	2
Cc1cc(OCC(=O)Nc2ncn[nH]2)ccc1Cl	.	-4	2*	1	-101	.	-87*
CS(=O)(=O)c1nc([N+](=O)[O-])nn1CCCc1ccccc1	.	2	0.97	0.98	2	.	.
Cc1n[nH]c(C)c1CCNC(=O)C1CCC(=O)N(CCc2cccc(F)c2)C1 (stereo not given)	.	-4	1.1	1	-10	.	.
COCCNC(=S)N=Nc1c(O)[nH]c2ccc([N+](=O)[O-])cc12	.	18	2.4*	0.82	-141	.	-40
COC(=O)c1cc(OC)c(OC)cc1NC(=O)CSc1nnc(-c2cccnc2)n1C	1	-9	2.1*	1.1	-115	1	-12
CC(=O)Nc1ccc(S(=O)(=O)NCC(=O)NNC(=O)c2csc(N3CCOCC3)n2)cc1	.	23	2.1*	0.77	-113	.	-39
Oc1ccc(/C=N\Nc2cc(N3CCOCC3)nc(N3CCOCC3)n2)c(O)c1	1.1	15	0.9	0.85	10	-8	.
CC(C)(C)c1cn(-c2ccc(F)cc2)c(=S)[nH]1	0.6	3	0.65	0.97	35*	38	3
O=C(Nc1cccc(Cl)c1)NC1CCCCC1	0.9	-93	1.1	1.9	-9	6	.
